Assay [1] has as its system carrageenan-induced paw edema. The assay is described as follows: Carrageenan-induced paw edema in mice. The assay is classed as in vivo, Balb/c mice. The settings on record: 1 mg/kg; paw volume 0 h vs 10 h. Summed up:
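Female Balb/c mice were fasted overnight and dosed orally with test compound at 1, 2 or 5 mg/kg (n = 5 per group). 1% carrageenan in PBS was injected subplantar into the left hind paw. Paw volume was read by plethysmometer at 1, 3, 6, 8 and 10 h. % inhibition was calculated from edema volume in control vs treated groups.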

In assay [2] the test system is macrophage phagocytosis. The assay is described as follows: Macrophage phagocytosis by the carbon clearance method. The assay is classed as in vivo, Balb/C mice (Mus musculus). The settings on record: mice, 1 mg/kg. The procedure, abridged:
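Mice received saline, test compound (1, 2, 5 mg/kg) or dexamethasone (1 mg/kg) as reference. On day 6, carbon ink suspension was injected via the tail vein. Retro-orbital blood was taken at 0 and 30 min, lysed in 0.1% sodium carbonate, and read at 675 nm. Phagocytic index was derived from OD change between the two times (n = 5).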

Experimental findings from paper PMC8600527 (ACS Omega, 2021) are described below.

Turning to `C[C@@H]1C[C@H]2[C@@H]3CCC4=CC(=O)C=C[C@]4(C)[C@@]3(F)[C@@H](O)C[C@]2(C)[C@@]1(O)C(=O)CO` [dexamethasone], the “percentage inhibition of paw edema” value in assay [1] stood at 88.5%. For the same compound, the phagocytic index in assay [2] came out at 0.038 ± 0.002.
